ChEMBL document CHEMBL1275429, “Pharmacodynamic characterization of ceftobiprole in experimental pneumonia caused by phenotypically diverse Staphylococcus aureus strains” (Antimicrob Agents Chemother, 2008)
Values after ≈ are worked out from the molar mass of the structure shown.

Legend:
[1] = fT>MIC required for stasis inhibition of methicillin-suceptible Staphylococcus aureus 29213 infection in neutropenic BALB/cAnNCr mouse; format: functional
[2] = fT>MIC required for 80% inhibition of community acquired methicillin-resistant Staphylococcus aureus 144 infection in neutropenic BALB/cAnNCr mouse; format: functional
Procedure, shortened: (§1)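 Same neutropenic murine pneumonia model, with 24-h lung log10 CFU change (5 mice per group; 1–25 mg/kg s.c., 1–5 times daily). […] ED50, ED80 and stasis exposures were taken from a sigmoid Emax fit for each isolate.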

[3] = Tmax in neutropenic BALB/cAnNCr mouse infected with Staphylococcus aureus at 2.5 mg/kg, sc administered as single dose after 6 hrs of infection; format: ADME, organism-based; set-up: dose 2.5 mg/kg, route subcutaneous; details: in vivo
Procedure, shortened: (§2)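 Female BALB/cAnNCr mice (7-9 weeks, 15-22 g) made neutropenic with cyclophosphamide, 250 mg/kg i.p. on day -4 and 100 mg/kg i.p. on day -1. Infected by oral aspiration of HA-MRSA 56 (10^7 CFU/ml in 3% mucin/saline). Single s.c. dose in sterile water given 6 h post-challenge. Plasma (EDTA, citric acid-stabilized) taken at 0.25-4 h, six mice per time point. Assayed by validated HPLC (LOQ 0.01 µg/ml); one-compartment analysis.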

Staphylococcus aureus [4] = assay: Antimicrobial activity against hospital acquired methicillin-resistant Staphylococcus aureus 149 infected in BALB/cAnNCr mouse assessed as decrease in bacterial density in lungs at 1 to 25 mg/kg, sc administered as 1 to 5 times/day after 24 hrs […] relative to control; format: functional; details: route subcutaneous
Procedure, shortened: (§3)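 Female BALB/cAnNCr mice (7–9 weeks) were made neutropenic with cyclophosphamide i.p. at 250 mg/kg on day −4 and 100 mg/kg on day −1. Under isoflurane, mice received an oral inoculum in 3% mucin/saline, with nostrils blocked until aspiration. Drug (1–25 mg/kg s.c., once to five times daily, water vehicle) or sham started 6 h post-inoculation. Lungs were harvested at 24 h, homogenized and plated on blood and Columbia agar at 35°C. Mean log10 CFU/ml was compared with the 0-h untreated baseline; 5 mice per group.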

[5] = fCmax/MIC required for 80% inhibition of Staphylococcus aureus infection in neutropenic BALB/cAnNCr mouse; format: functional
Mus musculus = assay: Volume of distribution in neutropenic BALB/cAnNCr mouse infected with Staphylococcus aureus at 2.5 mg/kg, sc administered as single dose after 6 hrs of infection; format: ADME, organism-based; set-up: dose 2.5 mg/kg, route subcutaneous; details: in vivo; procedure, shortened: as §2
[6] = Cmax in neutropenic BALB/cAnNCr mouse infected with Staphylococcus aureus at 2.5 mg/kg, sc administered as single dose after 6 hrs of infection; format: ADME, organism-based; set-up: dose 2.5 mg/kg, route subcutaneous; details: in vivo; procedure, shortened: as §2
[7] = fT>MIC required for stasis inhibition of community acquired methicillin-resistant Staphylococcus aureus 147 infection in neutropenic BALB/cAnNCr mouse; format: functional; procedure, shortened: as §1
[8] = Tmax in neutropenic BALB/cAnNCr mouse infected with Staphylococcus aureus at 25 mg/kg, sc administered as single dose after 6 hrs of infection; format: ADME, organism-based; set-up: dose 25 mg/kg, route subcutaneous; details: in vivo
Procedure, shortened: (§4)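 Neutropenic female mice (cyclophosphamide i.p. 250 mg/kg day −4, 100 mg/kg day −1) with HA-MRSA 56 pneumonia (oral inoculum, 10^7 CFU/ml in 3% mucin). Single s.c. dose in sterile water. Plasma by intracardiac puncture at 0.25–4 h, six mice per time point, stabilized with citric acid. Assayed by validated HPLC (LOQ 0.01 µg/ml). Parameters from one-compartment analysis.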

Staphylococcus aureus [9] = assay: Antimicrobial activity against methicillin-susceptible Staphylococcus aureus 29213 infected in BALB/cAnNCr mouse assessed as decrease in bacterial density in lungs at 1 to 25 mg/kg, sc administered as 1 to 5 times/day after 24 hrs […] relative to control; format: functional; details: route subcutaneous; procedure, shortened: as §3
Staphylococcus aureus [10] = assay: Antimicrobial activity against community acquired methicillin-resistant Staphylococcus aureus 146 by broth microdilution method; format: functional
Procedure, shortened: (§5)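 Broth microdilution run in triplicate following CLSI guidelines. Isolates were stored at –80°C in double-strength skim milk and subcultured twice on Trypticase soy agar with 5% sheep blood before testing.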

[11] = fT>MIC required for stasis inhibition of community acquired methicillin-resistant Staphylococcus aureus 146 infection in neutropenic BALB/cAnNCr mouse; format: functional; procedure, shortened: as §1
[12] = fT>MIC required for 50% inhibition of community acquired Staphylococcus aureus 144 infection in neutropenic BALB/cAnNCr mouse; format: functional; procedure, shortened: as §1
[13] = fT>MIC required for 80% inhibition of hospital acquired methicillin-resistant Staphylococcus aureus 56 infection in neutropenic BALB/cAnNCr mouse; format: functional; procedure, shortened: as §1
[14] = fT>MIC required for 50% inhibition of community acquired Staphylococcus aureus 146 infection in neutropenic BALB/cAnNCr mouse; format: functional
[15] = fT>MIC required for 50% inhibition of hospital acquired methicillin-resistant Staphylococcus aureus 56 infection in neutropenic BALB/cAnNCr mouse; format: functional; procedure, shortened: as §1
[16] = fT>MIC required for 50% inhibition of methicillin-susceptible Staphylococcus aureus 25923 infection in neutropenic BALB/cAnNCr mouse; format: functional
[17] = Elimination half life in neutropenic BALB/cAnNCr mouse infected with Staphylococcus aureus at 10 mg/kg, sc administered as single dose after 6 hrs of infection; format: ADME, organism-based; set-up: dose 10 mg/kg, route subcutaneous; details: in vivo; procedure, shortened: as §4
[18] = Cmax in neutropenic BALB/cAnNCr mouse infected with Staphylococcus aureus at 25 mg/kg, sc administered as single dose after 6 hrs of infection; format: ADME, organism-based; set-up: dose 25 mg/kg, route subcutaneous; details: in vivo; procedure, shortened: as §4
[19] = fT>MIC required for stasis inhibition of methicillin-susceptible Staphylococcus aureus 25923 infection in neutropenic BALB/cAnNCr mouse; format: functional
Staphylococcus aureus [20] = assay: Antimicrobial activity against hospital acquired methicillin-resistant Staphylococcus aureus 56 by broth microdilution method; format: functional; procedure, shortened: as §5
[21] = fT>MIC required for 80% inhibition of Staphylococcus aureus infection in neutropenic BALB/cAnNCr mouse; format: functional
[22] = Cmax in neutropenic BALB/cAnNCr mouse infected with Staphylococcus aureus at 1 mg/kg, sc administered as single dose after 6 hrs of infection; format: ADME, organism-based; set-up: dose 1 mg/kg, route subcutaneous; details: in vivo; procedure, shortened: as §4
[23] = fCmax/MIC required for 50% inhibition of Staphylococcus aureus infection in neutropenic BALB/cAnNCr mouse; format: functional
[24] = Elimination half life in neutropenic BALB/cAnNCr mouse infected with Staphylococcus aureus at 25 mg/kg, sc administered as single dose after 6 hrs of infection; format: ADME, organism-based; set-up: dose 25 mg/kg, route subcutaneous; details: in vivo; procedure, shortened: as §4
Staphylococcus aureus [25] = assay: Antimicrobial activity against methicillin-susceptible Staphylococcus aureus ATCC 25923 by broth microdilution method; format: functional; procedure, shortened: as §5
Staphylococcus aureus [26] = assay: Antimicrobial activity against community acquired methicillin-resistant Staphylococcus aureus 144 by broth microdilution method; format: functional; procedure, shortened: as §5
Staphylococcus aureus [27] = assay: Antimicrobial activity against methicillin-susceptible Staphylococcus aureus 25923 infected in BALB/cAnNCr mouse assessed as decrease in bacterial density in lungs at 1 to 25 mg/kg, sc administered as 1 to 5 times/day after 24 hrs […] relative to control; format: functional; details: dose mg/kg 1-5; route subcutaneous
Procedure, shortened: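 Neutropenic mice given oral S. aureus inoculum (10^7 CFU/ml in 3% mucin). s.c. dosing of 1–25 mg/kg, once to five times daily, began 6 h post-infection and ran 24 h, five mice per group, with sham-treated controls. Lung homogenates were plated on blood and Columbia agar at 35°C up to 48 h. Log10 CFU/ml at 24 h was compared with untreated controls.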

## Nc1nc(/C(=N/O)C(=O)N[C@@H]2C(=O)N3C(C(=O)O)=C(/C=C4\CCN([C@@H]5CCNC5)C4=O)CS[C@H]23)ns1 [CEFTOBIPROLE]
[1]
  fT>MIC: 13.3%
[2]
  fT>MIC: 14.3%
[3]
  Tmax: 24.6 min
Staphylococcus aureus [4]
  log10cfu: 4.1
[5]
  fCmax/MIC: 2
Mus musculus
  Vd: 0.63 L/kg
[6]
  Cmax: 2910 ng/mL
[7]
  fT>MIC: 14.9%
[8]
  Tmax: 28.2 min
Staphylococcus aureus [9]
  log10cfu: 3.9
Staphylococcus aureus [10]
  MIC: 2 µg/mL (≈ 3.74 µM)
[11]
  fT>MIC: 5.6%
[12]
  fT>MIC: 13.8%
[13]
  fT>MIC: 15.5%
[14]
  fT>MIC: 5.5%
[15]
  fT>MIC: 13.7%
[16]
  fT>MIC: 8.1%
[17]
  half-life: 25.2 min
[18]
  Cmax: 38600 ng/mL
[19]
  fT>MIC: 7.6%
Staphylococcus aureus [20]
  MIC: 1 µg/mL (≈ 1.87 µM)
[21]
  fT>MIC: 17%
[22]
  Cmax: 1740 ng/mL
[23]
  fCmax/MIC: 2
[24]
  half-life: 24 min
Staphylococcus aureus [25]
  MIC: 0.25 µg/mL (≈ 0.468 µM)
Staphylococcus aureus [26]
  MIC: 1 µg/mL (≈ 1.87 µM)
Staphylococcus aureus [27]
  log10cfu: 4.2
